# Data: PubChem BioAssay AID504383 (The Scripps Research Institute Molecular Screening Center, 2011)
# Out of some 2,500 compounds screened, about 1,200 (48%) were called active. So high a share suggests a set chosen from earlier hits. The list shows a part of the results. A number with no mark means an inactive call.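 How the source made its calls: active means mean activation above the low control average plus 3 SD, as set in the primary screen (cut at about 12% in these data); inactive means the rest.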
# Molecular target: Troponin I, cardiac muscle (Homo sapiens) + Troponin T, cardiac muscle (Homo sapiens) + Troponin C, slow skeletal and cardiac muscles (Homo sapiens) (UniProt P19429+P45379+P63316)
# Experiment: cardiac RTF calcium sensitivity activators, confirmation, biochemical, IANBD-TnC fluorescence, triplicate (AID 504383);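 further: 0% = DMSO at 0.472 mM calcium and 100% = DMSO at 2.9 mM calcium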
# Conditions: IANBD-labeled cardiac RTF, Ca2+ sensitivity fluorescence; at 7.2 µM; stronger effect = higher value; scaled from EC20 to saturating calcium; tested at EC20 calcium, 0.472 mM
# Method in brief: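 Assay system: labelled regulated thin filament protein complex; schedule: 15 min compound incubation with filaments at 25 °C; benchmarks: low control EC20 calcium, high control EC100 calcium; reagent: Ca2+ 0.472 mM, EC20 level; doses: one dose, 7.2 µM nominal; evaluation: fluorescence gain scaled between EC20 and EC100 calcium controls; signal: filament fluorescence intensity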
row,Compound,activation
1,COc1cc(/C=C2/C(=O)NN(c3cccc(F)c3)C2=O)ccc1OC(=O)c1ccco1,3.13%
2,COc1ccccc1/C=C/C=C1\Oc2c(ccc(O)c2CN2CCN(CCO)CC2)C1=O,41.9% (active)
3,CC(=O)c1cccc(-n2c(CCC(=O)O)ccc2-c2ccccc2)c1,7.99%
4,NC(=O)CC(NC(=O)c1ccc(Br)cc1)c1ccc(N2CCN(c3ccc(F)cc3)CC2)c([N+](=O)[O-])c1 (stereo not given),42.4% (active)
5,O=C(CC1C(=O)N(c2ccc(Cl)cc2)C(=S)N1CCc1ccncc1)Nc1ccc(F)cc1 (stereo not given),3.64%
6,CN1CCc2c(sc(/N=C/c3cccs3)c2C(N)=O)C1,2.64%
7,Cc1cc(C)c(S(=O)(=O)Nc2ccc3[nH]c(=O)[nH]c3c2)c(C)c1,21.2% (active)
8,Cc1ccccc1-n1nnnc1SCC(C)C,103% (active)
9,O=C1CCc2cc(S(=O)(=O)NC3CCCCC3)ccc2N1,12.4% (active)
10,O=C1/C(=C/c2ccc(N3CCCC3)cc2)NC(=S)N1C1CC1,1.84%
11,N#C/C(=C/c1ccc(N2CCOCC2)o1)c1ccc(Cl)cc1,9.77%
12,Cc1nnc(NC(=O)c2sc3nc(-c4cccs4)cc(C(F)(F)F)c3c2N)s1,9.99%
13,O=C(N1CCOCC1)N1CCC(n2nnc3ccccc32)CC1,5.64%
14,COc1ccccc1N1C(=O)c2cccc3c(N(C)CCO)ccc(c23)C1=O,7.87%
15,O=C1NC(=S)/C(=C\c2ccc(-c3ccccc3Cl)o2)S1,14.2% (active)
16,Cc1ccc(NC(=O)CN(C)C(=O)COC(=O)COc2ccc(C#N)cc2)cc1,3.65%
17,CCOC(=O)c1ccc(N=c2sc(C(=O)OC)cc(=O)n2CCCN2CCOCC2)cc1,4.75%
18,Clc1ccc(-c2cn3nc4c(nc3n2)CCCC4)cc1,9.46%
19,CN(C)CCN(C)Cc1c2ccccc2c(CN(C)CCN(C)C)c2ccccc12,27.7% (active)
20,CC(C(=O)NNS(=O)(=O)c1cccc(C(F)(F)F)c1)n1nnc(N2CCOCC2)n1 (stereo not given),5.72%
21,NS(=O)(=O)c1ccc(NCc2c(F)cccc2Cl)cc1,45.6% (active)
22,Cc1ccc2[nH]cc(/C=C/c3cc[n+](C)cc3)c2c1,6.68%
23,COC(=O)C(C)n1cnc2c(nnn2Cc2ccc(Cl)cc2)c1=O (stereo not given),12.4% (active)
24,Cc1nc([N+](=O)[O-])c(Br)n1CC(=O)c1ccc2ccccc2c1,10.5%
25,CCOc1ccccc1C(=O)NN1C(=O)CCC1=O,23.7% (active)

row,Compound,activation
1,Cc1onc(-c2c(F)cccc2Cl)c1C(N)=S,25.8% (active)
2,CC(=O)Oc1ccc(N2C(=O)C3C(C2=O)C(C(=O)c2ccc(Cl)cc2)N2CCCC32)cc1 (stereo not given),77.4% (active)
3,CN1CCS/C1=C/C=C1\SC(=S)N(CC(=O)O)C1=O,122% (active)
4,CCC(C)(C)NC(=O)C(c1ccc(F)cc1)N(Cc1ccco1)C(=O)c1cnccn1 (stereo not given),70.6% (active)
5,c1ccc(Cn2c(-c3ccccc3)nc3nc4ccccc4nc32)cc1,32.2% (active)
6,Cn1cccc1/C=C1/SC(=S)N(CC(=O)O)C1=O,176% (active)
7,O=C(Cn1cnc2ccccc2c1=O)c1ccc(Br)cc1,424% (active)
8,Cc1cc[n+](-c2[nH]c(=O)sc2/C=N/NC([S-])=Nc2ccccc2)cc1C,6.12%
9,Cc1c(C)c2c(OCC(=O)N3CCC(O)CC3)cc3c(c2oc1=O)CCC(C)(C)O3,3.89%
10,COc1cc(OC)cc(C(=O)NCC(=O)OC2CCOC2=O)c1 (stereo not given),17.4% (active)
11,CCc1ccc[n+](-c2[nH]c(=O)sc2/C=N/NC([S-])=Nc2ccccc2)c1,49.2% (active)
12,O=C(O)c1ccccc1C1=Nc2ccc(O)cc2Oc2cc(O)ccc21,5.85%
13,O=C(N/N=C/c1sc2ccccc2c1O)c1ccccc1,66.7% (active)
14,COc1cc2c(cc1NC(=O)COC(=O)/C=C/c1ccc([N+](=O)[O-])cc1)oc1ccccc12,4480% (active)
15,COc1ccc(C2NN=C(c3c[nH]c4ccccc34)C2O)cc1 (stereo not given),36.2% (active)
16,CCOc1ccc(NC(=O)c2cccc(OC(=S)N3CCOCC3)c2)cc1,3.8%
17,CCN1/C(=C/c2ccc3cc(C)ccc3[n+]2CC)Sc2cc(C)ccc21,2.46%
18,CCN1/C(=C\c2ccc3ccccc3[n+]2CC)Sc2cc(C)ccc21,57.9% (active)
19,COc1ccc(CCNC(=O)COC(=O)c2cc(=O)[nH]c3ccccc23)cc1,93% (active)
20,COc1ccc(Br)cc1S(=O)(=O)Nc1ncccc1C,68.3% (active)
21,CCN(c1ccc(N=Cc2c(O)n(Cc3ccc(OC)cc3)c(=O)c3ccccc23)cc1)C(C)C,9.81%
22,COc1cc(OC)c(OC)cc1/C=C1/Cc2ccccc2C1=O,8.78%
23,NC(=O)c1c(Nc2nc3c(F)cccc3s2)sc2c1CCCC2,-1.65%
24,Cn1c(=O)c(NC2CCCCC2)c2c3c(cccc31)C(=O)c1ccccc1-2,9.43%
25,CN1C/C(=C\c2ccc(N3CCOCC3)cc2)C(=O)/C(=C/c2ccc(N3CCOCC3)cc2)C1,11.8% (active)
